Source: PubChem BioAssay
In the library only some 3.1% were active in any assay of this set; here they are far more common.
KCNQ1 act: potentiators or activators of human KCNQ1 potassium channel. P51787. CHO-K1 KCNQ1, thallium flux FluxOR fluorescence; stronger effect = higher value. hit rate 0.35% among 310,000. AID 2648. B-score at 10 µM;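 active = fluorescence ratio B-score, a plate-corrected score, at least three library SD, with initial intensity B-score within 5 SD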
Target sequence (P51787 whole entry, looked up): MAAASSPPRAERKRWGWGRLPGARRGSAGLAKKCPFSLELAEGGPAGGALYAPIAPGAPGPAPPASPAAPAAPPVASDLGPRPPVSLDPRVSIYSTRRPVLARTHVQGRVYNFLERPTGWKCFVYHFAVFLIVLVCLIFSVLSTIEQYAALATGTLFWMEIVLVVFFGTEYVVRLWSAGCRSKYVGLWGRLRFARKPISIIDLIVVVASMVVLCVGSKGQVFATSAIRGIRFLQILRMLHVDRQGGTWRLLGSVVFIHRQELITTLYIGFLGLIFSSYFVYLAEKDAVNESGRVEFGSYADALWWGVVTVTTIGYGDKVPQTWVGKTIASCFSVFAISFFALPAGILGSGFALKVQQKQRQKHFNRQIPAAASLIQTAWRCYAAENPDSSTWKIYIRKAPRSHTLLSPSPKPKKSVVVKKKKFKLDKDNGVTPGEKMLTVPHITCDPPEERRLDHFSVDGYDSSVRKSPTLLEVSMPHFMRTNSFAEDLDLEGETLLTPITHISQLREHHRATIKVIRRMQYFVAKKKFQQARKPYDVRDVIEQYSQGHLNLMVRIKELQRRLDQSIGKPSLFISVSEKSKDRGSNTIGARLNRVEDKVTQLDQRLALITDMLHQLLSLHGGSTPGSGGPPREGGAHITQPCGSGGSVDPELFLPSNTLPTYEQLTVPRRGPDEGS
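Assay system: CHO-K1 cells stably expressing KCNQ1; Medium: assay buffer with matched DMSO; Also added: K+/Tl+ depolarizing stimulus; Dosing: single dose; Timing: dye 90 min, compound 20 min, room temperature; Measured by: kinetic FluxOR thallium fluorescence, 10-s 1-Hz baseline, 110-s post-stimulus read; Read-out: peak-minus-minimum fluorescence over initial fluorescence, negative-control normalized, B-scored.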
hERG protect: hERG (human) protection from proarrhythmic block. CHO-hERG, FluxOR thallium flux, dofetilide IC70 present. activation (rescue from dofetilide block), less the hit threshold, % at 10 µM. hit rate 0.51% among 310,000. AID 1511;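 active = activation above the mean of controls blocked by dofetilide plus 5 SD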;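 note: thallium influx through hERG after potassium depolarization seen as dye fluorescence rise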
KCNQ1 block: inhibitors of human KCNQ1 potassium channel; P51787; CHO-K1 KCNQ1, FluxOR thallium flux fluorescence; stronger effect = higher value; B-score at 10 µM; hit rate 1.3% among 310,000; AID 2642;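 active = compounds whose thallium flux B-score, printed positive for inhibition, exceeds three library SD while starting fluorescence stays within three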;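 note: channel opened by potassium depolarization with thallium stimulus after 20 min compound exposure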
KCNK9 inh: blocks the human KCNK9 two-pore domain potassium channel. Q9NPC2. HEK293 KCNK9, FluxOR thallium flux fluorescence; stronger effect = lower value. B-score at 10 µM. hit rate 1.2% among 310,000. AID 488922;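 active = ratio B-score over 3 SD below the library mean, with starting fluorescence within 5 SD of its mean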;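 note: negative B-score means less thallium flux so channel inhibition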
KCNK3 inh: human KCNK3 channel inhibition, primary screen; B-score at 10 µM; CHO-KCNK3 thallium flux, FluxOR fluorescence; stronger effect = lower value; O14649; hit rate 0.84% among 340,000; AID 602410;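 active = B-score under library mean minus 4 SD, starting fluorescence ratio at most library mean plus 5 SD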;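 note: more negative B-score means stronger inhibition of thallium flux through KCNK3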
Hits are given with their value; – = inactive; · = no result given.

SMILES | KCNQ1 act | hERG protect | KCNQ1 block | KCNK9 inh | KCNK3 inh
CCOc1ccc2c3c(c(=O)oc2c1OCC)CCCC3 | – | – | – | -7.27 | –
CCc1ccc(NC(=S)N(Cc2cccnc2)Cc2ccco2)cc1 | – | 6.0 | – | – | –
CCCn1nnc(NC(=O)C(c2ccccc2)c2ccccc2)n1 | – | 6.6 | – | – | –
Cc1ccc(NC(=O)CC(N)=S)cc1 | – | – | – | – | –
Cn1c(=O)c2c(ncn2CC(=O)NC[C@H]2O[C@@H](n3cnc4c(N)ncnc43)[C@H](O)[C@@H]2O)n(C)c1=O | · | · | · | · | –
CCCc1ccc(/C=C2\C(=O)c3ccccc3C(O)=C2C(=O)OCC)cc1 | 8 | – | – | – | ·
O=C(CSc1c(Cl)cccc1Cl)N1CCC(c2nc3ccccc3s2)CC1 | – | – | – | – | –
CC(=O)c1ccc(OC(=O)COc2ccccc2Cl)cc1 | – | – | – | – | –
Cn1c(=O)c2c(nc(Br)n2C/C=N/NC(N)=S)n(C)c1=O | – | – | – | – | –
Cc1ccc(S(=O)(=O)N2CCN(C(=O)COC(=O)c3ccc(Br)o3)CC2)c(C)c1 | – | – | – | – | –
CC1=C(C#N)C(=O)N(C2CCS(=O)(=O)C2)C(=O)/C1=C\c1ccc(C)o1 (configuration not stated) | – | – | 7 | -6.9 | ·
CCS(=O)(=O)Nc1cc2c3c(c1)CCC(=O)N3CCC2 | – | – | – | – | –
C=CCSc1nc(Oc2ccccc2)c2sccc2n1 | – | – | 6 | – | –
COc1cccc(C(=O)Nc2nc(-c3ccncc3)cs2)c1 | – | – | – | – | –
C=CCN1C=CC(=C/C=C(/C#N)C(=O)OCC)C=C1 | – | – | 11 | – | –
C=CCn1c(=O)c(C(=O)Nc2ccc(C)cn2)c(O)c2ccccc21 | – | – | – | – | –
CCC(C)Sc1cccc(-c2nc3ccc(Cl)cn3c2NCc2ccccc2)c1 (configuration not stated) | – | – | – | – | –
C/C(=C/CCC(C)[C@H]1CC[C@@]2(C)C3=C(CC[C@]12C)[C@@]1(C)CCC(=O)C(C)(C)[C@@H]1CC3)C(=O)O (some centres not stated) | 26 | 39 | – | – | –
COc1ccc(C(=O)Nc2ccccc2C(=O)N2CCOCC2)cc1 | – | – | – | – | –
Cc1sc2nc(CSc3ccccc3)nc(N3CCC(C(N)=O)CC3)c2c1C | – | – | – | – | –
Cc1ccc(C)c(S(=O)(=O)Nc2ccc(-n3cnnn3)cc2)c1 | · | · | · | · | –
COc1ccc2nc(C)cc(Nc3ccc(C)cc3)c2c1 | – | – | – | – | –
Cc1cc(-c2csc(NC(=O)c3ccc(C#N)cc3)n2)c(C)n1Cc1ccccc1 | – | – | – | – | –
CCOc1ccccc1NC(=S)NC(=O)c1ccco1 | 11 | – | – | – | –
CCC1(c2ccc(Cl)cc2)NC(=S)N(c2ccc(C)c(C)c2)N1 (configuration not stated) | 103 | 68 | – | – | –
SMILES | KCNQ1 act | hERG protect | KCNQ1 block | KCNK9 inh | KCNK3 inh
Fc1cccc2sc(Nc3nc4c(F)cccc4s3)nc12 | – | 13 | – | – | –
Cc1ccc(OCC(O)Cn2c3ccccc3c3ccccc32)cc1 (configuration not stated) | – | – | – | – | –
C=CCn1c(=O)c(C(=O)NCc2ccc(Cl)cc2)c(O)c2ccccc21 | – | – | 7 | – | –
COc1ccc(CCNC(=O)c2cc(C(=O)c3cc(Cl)ccc3O)cn(CCc3ccc(OC)cc3)c2=O)cc1 | – | – | 8 | – | –
Cn1ccc(NC(=O)Nc2cccc([N+](=O)[O-])c2)n1 | – | – | 6 | – | –
CCOc1cccc(CN2CCCC(N3CCN(c4cccc(Cl)c4)CC3)C2)c1O (configuration not stated) | – | – | – | – | –
CCCCCCCN1C(Nc2ccccc2)=NC[C@@H]1CC(C)C | – | – | 7 | – | –
O=C(Nc1cccc(NC(=O)c2cccs2)c1)c1ccc(F)cc1 | – | – | – | -7.4 | –
Cn1ncc(N=Cc2c(O)ccc3ccccc23)c1C(=O)Nc1cccc(Cl)c1 | – | – | – | -7.43 | –
CCC1CCCCN1C(=O)c1cccc(S(=O)(=O)Nc2cc(C(F)(F)F)ccc2Cl)c1 (configuration not stated) | – | – | 7 | – | –
COc1cccc(OC)c1OCc1cc(C2C3CCCC=C3C(C#N)=C(N)C2(C#N)C#N)c(C)cc1C (configuration not stated) | – | – | 7 | – | –
Cc1cccc(-n2c(C)cc(C=C3C(=O)c4ccccc4C3=O)c2C)c1 | – | – | 6 | – | –
CC(=O)NC12CC3CC(C1)CC(C(=O)Oc1ccc(N(C)S(=O)(=O)c4cc(C)ccc4C)cc1)(C3)C2 | – | – | 6 | – | –
S=c1nc[nH]c2c1cnn2-c1ccccc1 | 19 | – | – | – | –
CCN(C1CCS(=O)(=O)C1)S(=O)(=O)c1ccc(Cl)s1 (configuration not stated) | · | · | · | · | –
Cc1ccc(NC(=S)Nc2ccc(S(=O)(=O)N3CCOCC3)cc2)cc1S(=O)(=O)N1CCOCC1 | – | – | 7 | – | –
CC(C)NC(=O)c1ccc(-n2nc(C(F)(F)F)c3c2CCCC3)cc1 | – | – | – | – | –
CCOc1cc(N2CCOCC2)c(OCC)cc1NC(=O)COc1cccc(CC)c1 | · | · | · | · | –
COc1cc(OC)cc(-c2nnc(NC(=O)CCS(=O)(=O)c3ccc(F)cc3)o2)c1 | – | – | – | – | –
CCN(C(=O)c1ccco1)c1nc(-c2ccc(OC)cc2)cs1 | – | – | – | – | –
Clc1ccc(-n2cnc3c(Cl)ncnc32)cc1Cl | · | · | · | · | –
Cc1ccc(OCC(=O)NCCCNC(=O)c2ccncc2)cc1 | – | – | – | – | –
O=C1COc2ccc(C(=O)COC(=O)COc3ccccc3[N+](=O)[O-])cc2N1 | – | – | – | – | –
Cc1cccc(N(CC(=O)NCc2ccco2)C(=O)CCC(=O)Nc2nccs2)c1 | – | – | – | – | –
COc1cc(/C=N/NC(=O)C23CC4CC(CC(C4)C2)C3)cc(Br)c1O | – | – | – | – | –
SMILES | KCNQ1 act | hERG protect | KCNQ1 block | KCNK9 inh | KCNK3 inh
COc1ccc(Nc2nc(NCc3ccco3)nc(N)c2[N+](=O)[O-])cc1 | – | – | – | -7.8 | –
CCN(CC)S(=O)(=O)c1cccc(C(=O)NC2CCCCC2)c1 | – | – | – | – | –
CCCN1CC=C2C(C#N)=C(N)C(C#N)(C#N)C(c3cccc(OC)c3OC)C2C1 (configuration not stated) | – | – | 8 | – | –
COc1ccc(C=CC(=O)c2ccc(OC)c(OC)c2O)cc1OC | · | · | · | · | –
Cc1cccc(NC(=O)CCc2c(C)nc3ncnn3c2C)n1 | – | 6.4 | – | – | –
NC(=O)NC(=O)C(Nc1ccc(N2CCCCC2)cc1)c1ccccc1 (configuration not stated) | – | – | – | – | –
CCCCCC(=O)Nc1nc(C)c(-c2csc(Nc3cc(OC)ccc3OC)n2)s1 | – | – | – | -7.25 | –
COc1cc2nc(CN3CCN(S(=O)(=O)c4cc(C)ccc4C)CC3)[nH]c(=O)c2cc1OC | · | · | · | · | –
CC(=O)c1c(N2CCN(Cc3ccccc3)CC2)[nH]c(-c2ccccc2)nc1=S | 23 | – | – | – | –
COc1cc2c(cc1C1NC(=S)NC(C)=C1C(=O)N(C)C)CCCC2 (configuration not stated) | – | – | – | – | –
CC(C)(C)c1ccc(OCc2ccc(C(=O)N/N=C/c3ccc([N+](=O)[O-])cc3)o2)cc1 | – | – | 7 | – | –
CC(C(=O)Nc1ccccc1F)N1CCN(C)CC1 (configuration not stated) | – | – | – | – | ·
